Results on three molecules are retold here after ChEMBL document CHEMBL5661985, “In silico design of novel probes for the atypical opioid receptor MRGPRX2” (Nat Chem Biol, 2017).

Activity calls are given as the source filed them. The rule behind the calls is not given here. Where a SMILES comes first, the peptide text is derived from it.

The target in experiment [1] is T1, Mas-related G-protein coupled receptor member X2 (Homo sapiens, UniProt Q96LB1).
T1 sequence (Q96LB1 whole entry): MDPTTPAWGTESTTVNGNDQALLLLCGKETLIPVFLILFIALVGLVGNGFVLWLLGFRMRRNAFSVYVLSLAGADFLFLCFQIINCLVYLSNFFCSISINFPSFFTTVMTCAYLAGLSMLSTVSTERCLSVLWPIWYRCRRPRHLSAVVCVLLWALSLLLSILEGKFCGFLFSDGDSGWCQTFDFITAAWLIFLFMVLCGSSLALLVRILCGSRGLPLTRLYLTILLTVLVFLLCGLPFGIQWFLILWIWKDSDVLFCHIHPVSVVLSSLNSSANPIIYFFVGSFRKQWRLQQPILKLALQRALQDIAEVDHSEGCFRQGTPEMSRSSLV
As to the kind of experiment: Agonist activity at MRGPRX2 (unknown origin) expressed in HTLA cells assessed as induction of beta-arrestin 2 recruitment incubated for 18 to 24 hrs by PRESTO-Tango assay. Particulars: read-out: pEC50 (converted). It counts as functional, cell-based. In general terms: Recruitment of arrestin is a read-out of receptor activation apart from second messengers.

The target in experiment [2] is T1, Mas-related G-protein coupled receptor member X2. The experiment is described as follows: Agonist activity at N-terminal Flag-tagged human MRGPRX2 receptor expressed in tetracycline-induced FLP-IN/T-REX 293 cells assessed as increase in intracellular calcium release by FLIPR assay. It counts as functional, cell-based. As to conditions: read-out: pEC50 (converted). For orientation: Calcium assays in cells follow changes in intracellular calcium, usually with a dye or a luminescent sensor.

Experiment [3] deals with T2, Mas-related G-protein coupled receptor member X2 (Homo sapiens) (UniProt Q96LB1).
T2 sequence (whole entry): T1 sequence (Q96LB1 whole entry)
The experiment is described as follows: Agonist activity at N-terminal Flag-tagged human MRGPRX2 receptor expressed in FLP-IN/T-REX 293 cells assessed as increase in intracellular calcium release by FLIPR assay. It is filed as functional, cell-based. As to conditions: filed as agonist. An outline of the steps: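 FLIPR calcium: FLP-IN/T-REX HEK-293-T stable line with N-terminal FLAG codon-optimized receptor, induced 24 h with 1 μg/mL tetracycline in 1% dialyzed FBS (uninduced cells as control); FLIPR calcium dye plus 2.5 mM probenecid 1 h 37°C; 10 s baseline, then drug in HBSS/20 mM HEPES/probenecid pH 7.4, 16-point curve 10 μM to 0.003 nM; fluorescence 120 s; fold over basal, n=3 triplicate.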

The next experiment deals with HTLA. The experiment is described as follows: Agonist activity at […] expressed in HTLA cells assessed as induction of beta-arrestin 2 recruitment incubated for 18 to 24 hrs by PRESTO-Tango assay. It counts as cell-based. As to conditions: Rodentia, filed as agonist, time 18-24 hrs. The gist of the method: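 β-arrestin2 recruitment by PRESTO-Tango: HTLA cells transiently transfected (calcium phosphate) with codon-optimized MRGPRX2-Tango (WT or point mutant) or MRGPRB2-Tango, plated next day 20,000 cells/well on poly-L-lysine; drug in HBSS/20 mM HEPES/0.3% BSA pH 7.4 for 18–24 h; Bright-Glo luminescence (RLU); curves n=3 in triplicate, mutants n=4 in triplicate.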

In the next experiment the test system is Flp-In-T-REx-293. The experiment is described as follows: Agonist activity at rodent MRGPRB2 receptor expressed in tetracycline-induced FLP-IN/T-REX 293 cells assessed as increase in intracellular calcium release at 0.003 to 100000 nM by FLIPR assay. As to conditions: Rodentia, filed as agonist, dose 0.003-100000 nM. It is filed as cell-based.

Turning to `CC[C@H](C)[C@H](N)C(=O)N[C@@H](CC(N)=O)C(=O)N[C@@H](CC(C)C)C(=O)N[C@@H](CCCCN)C(=O)N[C@@H](C)C(=O)N[C@@H](CC(C)C)C(=O)N[C@@H](C)C(=O)N[C@@H](C)C(=O)N[C@@H](CC(C)C)C(=O)N[C@@H](C)C(=O)N[C@@H](CCCCN)C(=O)N[C@@H](CCCCN)C(=O)N[C@H](C(=O)N[C@@H](CC(C)C)C(N)=O)[C@@H](C)CC`, the EC50 in experiment [1] was above 31600 nM; in experiment [2], 11700 nM. For the same molecule, the outcome in experiment [3] was Active.
As for `COC1=CC2CN(C)CCC2C=C1` (stereo not drawn), the EC50 in experiment [2] is 1620 nM.
In the case of `C[C@@H](O)[C@@H]1NC(=O)[C@H](CCCCN)NC(=O)[C@H](Cc2c[nH]c3ccccc23)NC(=O)[C@H](Cc2ccccc2)NC(=O)[C@H](Cc2ccccc2)NC(=O)[C@H](CC(N)=O)NC(=O)[C@H](CCCCN)NC(=O)[C@@H](NC(=O)[C@@H]2CCCN2)CSSC[C@@H](C(=O)N[C@@H](CCCCN)C(=O)O)NC(=O)[C@H](CO)NC(=O)[C@H](CO)NC(=O)[C@H](Cc2ccccc2)NC1=O` (HELM PEPTIDE1{P.C.K.N.F.F.W.K.T.F.S.S.C.K}$PEPTIDE1,PEPTIDE1,2:R3-13:R3$$$V2.0), the EC50 in experiment [1] was 145 nM; in experiment [2] it was 417 nM. The outcome in the experiment on HTLA and in the experiment with Flp-In-T-REx-293 was Active.
